Laboratory results taken from PMC2233693 (The Journal of General Physiology, 2000).
Residue numbers refer to the chain shown, from its start. Read-outs that look alike come from different tables or passages of the source.

Columns and labels:
Type in all cases: biochemical
[1] = target: T1, E340G mutant bovine olfactory CNG channel (Bos taurus, UniProt Q03041, E340G); experiment: Blockage of macroscopic current by external Ca2+ or Mg2+, outside-out patches; details: for Ki: mean ± SD
T1 sequence (Q03041 1-663 E340G): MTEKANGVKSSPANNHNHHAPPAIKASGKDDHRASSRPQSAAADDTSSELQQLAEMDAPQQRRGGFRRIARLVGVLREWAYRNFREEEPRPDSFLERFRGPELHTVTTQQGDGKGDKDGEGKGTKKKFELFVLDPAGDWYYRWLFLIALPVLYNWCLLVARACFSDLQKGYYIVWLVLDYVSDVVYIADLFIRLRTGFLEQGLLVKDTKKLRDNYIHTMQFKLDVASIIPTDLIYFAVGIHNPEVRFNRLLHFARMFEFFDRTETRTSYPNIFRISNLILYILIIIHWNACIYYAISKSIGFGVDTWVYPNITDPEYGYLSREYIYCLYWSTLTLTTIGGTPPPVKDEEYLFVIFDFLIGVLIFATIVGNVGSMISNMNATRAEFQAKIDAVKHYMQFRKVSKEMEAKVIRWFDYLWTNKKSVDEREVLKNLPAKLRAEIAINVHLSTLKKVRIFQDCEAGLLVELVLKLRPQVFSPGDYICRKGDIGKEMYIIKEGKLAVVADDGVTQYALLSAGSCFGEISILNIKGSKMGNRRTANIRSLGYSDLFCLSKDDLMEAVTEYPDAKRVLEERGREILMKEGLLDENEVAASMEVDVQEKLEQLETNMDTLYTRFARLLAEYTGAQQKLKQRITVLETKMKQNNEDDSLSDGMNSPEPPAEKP
Procedure, shortened: (§1)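 Xenopus oocytes injected with wild-type or mutant channel mRNA; outside-out patches with 100 μM cGMP in the pipette. Bath: 110 mM NaCl, 2 mM EDTA, 10 mM HEPES, pH 7.4, plus Ca2+ (NTA-buffered) or Mg2+ (EDTA-buffered); unbuffered above 0.1 mM. Five 1-s ramps (−80 to +80 mV) averaged, leak subtracted. Current normalised to divalent-free current at the same voltage, Hill-fitted per patch; Ki and n given as mean ± SD.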

[2] = target: T2, wild-type bovine olfactory CNG channel (α3 subunit) (Bos taurus, UniProt Q03041); experiment: as above; details: for Ki: mean ± SD
T2 sequence (Q03041 1-663): T1 sequence (Q03041 1-663 E340G) with G340E
Procedure, shortened: as §1

[3] = target: T1, E340G mutant bovine olfactory CNG channel; experiment: Divalent cation permeation, outside-out patches in bi-ionic conditions; details: for reversal potential, V rev: internal Na
Procedure, shortened: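 Outside-out oocyte patches; the pipette held 1 mM cGMP and 110 mM NaCl. External 110 mM NaCl was replaced by 73.3 mM CaCl2 or MgCl2. From a 0 mV holding potential, 150-ms steps were given from −80 to +80 mV in 20-mV increments. I_Ca/I_Na was taken at −80 mV, and reversal potential under bi-ionic conditions (internal Na+, external divalent); mean ± SD.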

[4] = target: T3, E340N mutant bovine olfactory CNG channel (Bos taurus, UniProt Q03041, E340N)
T3 sequence (Q03041 1-663 E340N): T1 sequence (Q03041 1-663 E340G) with G340N

[5] = target: T1, E340G mutant bovine olfactory CNG channel
[6] = read-out: K 1/2,cG, −80 mV, single patch, Fig. 1 fit
[7] = −80 mV, single patch, Fig. 1 fit

SMILES: [Ca+2] [Ca^2+]
- n, Hill coefficient of blockage ([1]; external Ca2+, +80 mV): 0.6 ± 0.2
- Ki ([1]; external Ca2+, +80 mV): 26000 ± 9800 µM
- n, Hill coefficient of blockage ([1]; external Ca2+, −80 mV): 0.4 ± 0.1
- Ki ([1]; external Ca2+, −80 mV): 6300 ± 2500 µM
- n, Hill coefficient of blockage ([2]; external Ca2+, +80 mV): 0.9 ± 0.1
- Ki ([2]; external Ca2+, +80 mV): 383 ± 145 µM
- n, Hill coefficient of blockage ([2]; external Ca2+, −80 mV): 1.3 ± 0.4
- Ki ([2]; external Ca2+, −80 mV): 47 ± 21 µM
- reversal potential, V rev ([3]; external Ca2+): 24 ± 5 mV
- I Ca/I Na ([3]; −80 mV, external 73.3 mM CaCl2 vs 110 mM NaCl): 0.16 ± 0.03
- effect of external Ca2+ on K 1/2 for cAMP or cGMP ([4]; 1 mM Ca2+ in the patch pipette): did not significantly affect K 1/2
- effect of external Ca2+ on K 1/2 for cAMP or cGMP ([5]; 1 mM Ca2+ in the patch pipette): did not significantly affect K 1/2

SMILES: [Mg+2] [Mg^2+]
- n, Hill coefficient of blockage ([1]; external Mg2+, +80 mV): 0.8 ± 0.2
- Ki ([1]; external Mg2+, +80 mV): 9500 ± 3900 µM
- n, Hill coefficient of blockage ([1]; external Mg2+, −80 mV): 0.7 ± 0.1
- Ki ([1]; external Mg2+, −80 mV): 1100 ± 300 µM
- n, Hill coefficient of blockage ([2]; external Mg2+, +80 mV): 1.0 ± 0.1
- Ki ([2]; external Mg2+, +80 mV): 920 ± 640 µM
- n, Hill coefficient of blockage ([2]; external Mg2+, −80 mV): 1.2 ± 0.2
- Ki ([2]; external Mg2+, −80 mV): 70 ± 34 µM
- reversal potential, V rev ([3]; external Mg2+): 45 ± 15 mV

SMILES: Nc1nc2c(ncn2[C@@H]2O[C@@H]3COP(=O)(O)O[C@H]3[C@H]2O)c(=O)[nH]1 [cGMP]
- n(−80 mV), Hill coefficient ([4]; cGMP): 2.1 ± 0.3
- I(−80 mV)/I(+80 mV) ([4]; cGMP-gated current): 0.55 ± 0.10
- EC50 ([4]; read-out: K 1/2, cGMP, +80 mV): 5.6 ± 1.8 µM
- EC50 ([4]; read-out: K 1/2, cGMP, −80 mV): 7.6 ± 4 µM
- EC50 [4, 6]: 6.6 µM
- n cG [4, 7]: 2.3
- n(−80 mV), Hill coefficient ([5]; cGMP): 1.8 ± 0.4
- I(−80 mV)/I(+80 mV) ([5]; cGMP-gated current): 0.79 ± 0.09
- EC50 ([5]; read-out: K 1/2, cGMP, +80 mV): 13 ± 1.5 µM
- EC50 ([5]; read-out: K 1/2, cGMP, −80 mV): 15 ± 1.6 µM
- EC50 [5, 6]: 18.5 µM
- n cG [5, 7]: 1.6
